ChEMBL document CHEMBL4308845, “Allosteric Activation of Striatal-Enriched Protein Tyrosine Phosphatase (STEP, PTPN5) by a Fragment-like Molecule” (J Med Chem, 2019)
Active and inactive are the calls of the source. No cut-off for these calls is given here.

Assays:
[1] = target: T1, Tyrosine-protein phosphatase non-receptor type 1 (Homo sapiens) (UniProt P18031); experiment: Activation of human PTP1B (1 to 405 residues) at 500 uM preincubated for 10 mins followed by pFYN substrate addition and measured after 1.5 hrs by AlphaLISA assay
T1 sequence (whole entry): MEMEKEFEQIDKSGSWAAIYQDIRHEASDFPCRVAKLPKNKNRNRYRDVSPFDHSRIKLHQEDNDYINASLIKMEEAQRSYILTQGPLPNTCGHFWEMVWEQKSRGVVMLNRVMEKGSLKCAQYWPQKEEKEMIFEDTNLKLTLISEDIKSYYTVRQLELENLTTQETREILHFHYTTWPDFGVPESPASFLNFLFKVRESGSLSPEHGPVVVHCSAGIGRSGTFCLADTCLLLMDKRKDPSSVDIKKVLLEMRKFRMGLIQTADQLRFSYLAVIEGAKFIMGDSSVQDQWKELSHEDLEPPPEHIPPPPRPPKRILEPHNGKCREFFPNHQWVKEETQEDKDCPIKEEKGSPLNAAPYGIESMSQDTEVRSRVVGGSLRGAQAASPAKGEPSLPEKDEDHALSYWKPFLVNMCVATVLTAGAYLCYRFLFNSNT
How it was run: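 In-house PTP1B (1−405) at 500 pM final, preincubated 10 min at 24 °C with compound (up to 500 μM), then EDT-pY-Y-RKG-amide (1.4 μM final) or pFYN (20 μM final) added; 1.5 h at 24 °C, humidified. Stopped with 200 μM orthovanadate. Competition AlphaScreen using biotin-Ahx-EDT-pY-Y-RKG-amide (2.5 nM), anti-pTyr antibody 4G10 (500 pM), beads (5 μg/mL each), 2 h at 24 °C. Read against on-plate substrate standard curve.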

Homo sapiens [2] = organism: Homo sapiens; experiment: Activation of human STEP46 (197 to 565 residues) expressed in Escherichia coli BL21(DE3) at 500 uM using biotin-pFyn peptide substrate after 60 mins by AlphaLISA assay relative to control
How it was run: (§1)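 STEP46 (50 nM final) with biotinylated pFyn peptide (20 nM final) and compound in 1% DMSO, 60 min at room temperature in the dark. Detection by anti non-phospho Src/Tyr416 antibody in stop buffer containing 10 μM orthovanadate, plus protein A acceptor and streptavidin donor beads, 15 min each. % CTL computed against enzyme (100%) and no-enzyme (0%) controls.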

[3] = target: T1, Tyrosine-protein phosphatase non-receptor type 1 (Homo sapiens); experiment: Binding affinity to human PTP1B by 1H,15N TROSY NMR spectral analysis
[4] = target: T2, Tyrosine-protein phosphatase non-receptor type 5 (Homo sapiens) (UniProt P54829); experiment: Binding affinity to human 15N-labeled STEP PTP domain (281 to 563 residues) expressed in Escherichia coli OD2 assessed as induction of chemical perturbation at 500 uM by 1H,15N TROSY NMR spectral analysis
T2 sequence (whole entry): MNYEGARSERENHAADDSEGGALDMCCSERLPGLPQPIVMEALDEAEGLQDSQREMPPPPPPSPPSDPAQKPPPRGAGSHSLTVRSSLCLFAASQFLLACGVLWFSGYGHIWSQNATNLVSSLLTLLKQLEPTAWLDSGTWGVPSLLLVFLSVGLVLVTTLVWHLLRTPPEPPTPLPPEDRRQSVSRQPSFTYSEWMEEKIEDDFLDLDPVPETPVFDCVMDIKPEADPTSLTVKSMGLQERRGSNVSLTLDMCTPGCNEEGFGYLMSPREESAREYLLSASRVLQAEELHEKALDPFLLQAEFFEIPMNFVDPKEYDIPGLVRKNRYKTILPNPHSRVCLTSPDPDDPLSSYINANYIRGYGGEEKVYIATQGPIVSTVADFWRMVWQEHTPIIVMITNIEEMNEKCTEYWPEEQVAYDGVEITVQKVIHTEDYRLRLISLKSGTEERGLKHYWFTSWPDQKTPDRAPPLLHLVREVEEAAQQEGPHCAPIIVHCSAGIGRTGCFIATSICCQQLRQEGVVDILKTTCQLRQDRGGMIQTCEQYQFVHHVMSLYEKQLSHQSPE
How it was run: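 40 μM 15N-labelled STEP PTP domain in 20 mM Tris-d11, 100 mM NaCl, 1 mM TCEP, pH 7.4, 8% D2O, 1% DMSO-d6, 298 K. TROSY spectra used 192 transients and 64 indirect points. Binders were called by manual comparison with the protein-only reference spectrum.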

Homo sapiens [5] = organism: Homo sapiens; experiment: Activation of human STEP46 (197 to 565 residues) expressed in Escherichia coli BL21(DE3) at 300 uM preincubated for 10 mins followed by DiFMUP substrate addition and measured at 1 min time interval for 30 mins by fluorescence assay relative to control
How it was run: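 STEP46 preincubated 10 min at room temperature with compound; reaction started with DiFMUP. Final: 100 nM STEP46, 1 μM DiFMUP, 50 mM HEPES, 0.02% Brij 35, 1 mM DTT, 5% DMSO. Fluorescence (ex 340/em 460 nm) every 1 min for 30 min at 37 °C; no-enzyme background subtracted. Linear slope expressed relative to enzyme without compound (100%).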

[6] = target: T2, Tyrosine-protein phosphatase non-receptor type 5 (Homo sapiens); experiment: Activation of human STEP PTP domain (281 to 563 residues) expressed in Escherichia coli BL21(DE3) at 500 uM using biotin-pFyn peptide substrate after 60 mins by AlphaLISA assay relative to control
How it was run: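 AlphaLISA on the human STEP PTP domain (E. coli BL21(DE3)), 20 nM enzyme with 3 nM biotin-pFyn peptide, otherwise as for STEP46: 60 min at room temperature, anti non-phospho Src/Tyr416 antibody with orthovanadate stop, donor and acceptor beads, % of enzyme and no-enzyme controls.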

[7] = target: T3, Tyrosine-protein phosphatase non-receptor type 5 (Homo sapiens, UniProt P54829); experiment: Binding affinity to human 15N-labeled STEP PTP domain (281 to 563 residues) expressed in Escherichia coli OD2 by 1H,15N TROSY NMR spectral analysis
T3 sequence (P54829 whole entry): T2 sequence (whole entry)
How it was run: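 40 μM ¹⁵N-labeled STEP PTP domain (expressed in ¹⁵N OD2 medium) in 20 mM Tris-d11, 100 mM NaCl, 1 mM TCEP, pH 7.4, 8% D₂O, with 500 μM ligand and 1% DMSO-d₆ at 298 K. 2D spectra of 192 transients were compared by hand with the protein reference spectrum.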

Homo sapiens [8] = organism: Homo sapiens; experiment: Activation of human STEP46 (197 to 565 residues) expressed in Escherichia coli BL21(DE3) using biotin-pFyn peptide substrate after 60 mins by AlphaLISA assay; how it was run: as §1

In the case of `N=C(N)Nc1cc(C2CCNCC2)cc(C(F)(F)F)c1`, the Activity [1] is reported as “inactive”, the Activity (Homo sapiens [2]) is reported as 56% and the Activity [3] is reported as “inactive”. For the same molecule, the Activity [4] was “Active”, the Activity (Homo sapiens [5]) was 27% and the Activity [6] was 61%. The Kd [7] was 38 µM and the Activity (Homo sapiens [8]) was “Dose-dependent effect”.
